In ChEMBL document CHEMBL4627265, “Optimization of 8-oxoadenines with toll-like-receptor 7 and 8 activity” (Bioorg Med Chem Lett, 2020):
Calls of active or inactive are those of the source. The rule behind the calls is not given here.

Experiments:
Assay type in all cases: cell-based
Toll-like receptor 7 = biological target: T1, Toll-like receptor 7 (Homo sapiens, UniProt Q9NYK1); test: Agonist activity at human TLR7 expressed in HEK293 cells assessed as induction of NFKappaB activity after 24 hrs by SEAP reporter gene assay
T1 sequence (Q9NYK1 whole entry): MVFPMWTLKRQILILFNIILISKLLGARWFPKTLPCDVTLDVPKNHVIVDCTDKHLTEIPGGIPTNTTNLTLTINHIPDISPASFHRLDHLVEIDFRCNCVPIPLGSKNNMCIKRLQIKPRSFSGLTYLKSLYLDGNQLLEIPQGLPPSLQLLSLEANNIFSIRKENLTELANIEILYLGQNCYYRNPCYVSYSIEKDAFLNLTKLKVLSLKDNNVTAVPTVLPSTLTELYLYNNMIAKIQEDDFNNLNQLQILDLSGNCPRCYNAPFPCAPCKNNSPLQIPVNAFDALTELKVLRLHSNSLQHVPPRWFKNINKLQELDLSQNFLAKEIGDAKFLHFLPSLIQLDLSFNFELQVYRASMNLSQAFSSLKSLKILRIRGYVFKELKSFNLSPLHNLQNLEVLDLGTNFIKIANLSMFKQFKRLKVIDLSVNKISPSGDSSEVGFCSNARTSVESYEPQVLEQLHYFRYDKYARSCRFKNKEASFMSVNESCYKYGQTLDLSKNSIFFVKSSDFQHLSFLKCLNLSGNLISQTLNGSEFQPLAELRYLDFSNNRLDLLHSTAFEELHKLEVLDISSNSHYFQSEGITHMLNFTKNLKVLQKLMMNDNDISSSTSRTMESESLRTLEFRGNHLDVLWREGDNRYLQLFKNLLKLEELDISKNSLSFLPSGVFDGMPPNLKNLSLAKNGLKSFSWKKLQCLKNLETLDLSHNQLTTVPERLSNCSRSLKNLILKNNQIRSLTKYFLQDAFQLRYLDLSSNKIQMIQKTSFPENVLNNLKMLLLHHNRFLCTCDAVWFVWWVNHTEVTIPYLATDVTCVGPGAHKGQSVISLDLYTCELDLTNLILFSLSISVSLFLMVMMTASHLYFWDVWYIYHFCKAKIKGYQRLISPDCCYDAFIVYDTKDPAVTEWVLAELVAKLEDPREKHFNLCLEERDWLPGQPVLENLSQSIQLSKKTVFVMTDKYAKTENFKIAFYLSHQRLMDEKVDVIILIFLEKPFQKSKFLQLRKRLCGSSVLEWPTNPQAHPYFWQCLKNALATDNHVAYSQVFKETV
Summary of the method: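 HEK293 cells stably transfected with hTLR7 or hTLR8 plus an NFκB-driven SEAP reporter, treated 24 h with compound over a μM range; SEAP secretion read out. EC50 as mean ± SD of three (TLR7) or four (TLR8) independent experiments.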

[1] = biological target: T2, Toll-like receptor 7 (Homo sapiens) (UniProt Q9NYK1); test: Agonist activity at TLR7 in human PBMC assessed as induction of plasmacytoid dendritic cell maturation by measuring increase in MHC-1 level at 0.1 uM after 6 hrs by flow cytometry relative to control
T2 sequence (whole entry): T1 sequence (Q9NYK1 whole entry)
Summary of the method: (§1)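 hPBMCs stimulated 6 h at a single 0.1 μM dose; HLA-DR, MHC-I, CD80 and CD86 on mDCs and pDCs measured by flow cytometry, expressed as fold change versus unstimulated cells. Mean ± SD of three independent experiments in three different donors.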

[2] = biological target: T2, Toll-like receptor 7 (Homo sapiens); test: Agonist activity at TLR7 in human PBMC assessed as IFNalpha stimulation at 10 uM
Summary of the method: (§2)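 IFNα secretion by hPBMCs across a μM dose range; MEC = lowest dose tested inducing cytokine, PC = dose giving highest level, PL = peak level at 10 μM. Data representative of one of three independent donors.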

[3] = biological target: T3, Toll-like receptor 9 (Homo sapiens) (UniProt Q9NR96); test: Agonist activity at human TLR9 expressed in HEK293 cells by SEAP reporter gene assay
T3 sequence (whole entry): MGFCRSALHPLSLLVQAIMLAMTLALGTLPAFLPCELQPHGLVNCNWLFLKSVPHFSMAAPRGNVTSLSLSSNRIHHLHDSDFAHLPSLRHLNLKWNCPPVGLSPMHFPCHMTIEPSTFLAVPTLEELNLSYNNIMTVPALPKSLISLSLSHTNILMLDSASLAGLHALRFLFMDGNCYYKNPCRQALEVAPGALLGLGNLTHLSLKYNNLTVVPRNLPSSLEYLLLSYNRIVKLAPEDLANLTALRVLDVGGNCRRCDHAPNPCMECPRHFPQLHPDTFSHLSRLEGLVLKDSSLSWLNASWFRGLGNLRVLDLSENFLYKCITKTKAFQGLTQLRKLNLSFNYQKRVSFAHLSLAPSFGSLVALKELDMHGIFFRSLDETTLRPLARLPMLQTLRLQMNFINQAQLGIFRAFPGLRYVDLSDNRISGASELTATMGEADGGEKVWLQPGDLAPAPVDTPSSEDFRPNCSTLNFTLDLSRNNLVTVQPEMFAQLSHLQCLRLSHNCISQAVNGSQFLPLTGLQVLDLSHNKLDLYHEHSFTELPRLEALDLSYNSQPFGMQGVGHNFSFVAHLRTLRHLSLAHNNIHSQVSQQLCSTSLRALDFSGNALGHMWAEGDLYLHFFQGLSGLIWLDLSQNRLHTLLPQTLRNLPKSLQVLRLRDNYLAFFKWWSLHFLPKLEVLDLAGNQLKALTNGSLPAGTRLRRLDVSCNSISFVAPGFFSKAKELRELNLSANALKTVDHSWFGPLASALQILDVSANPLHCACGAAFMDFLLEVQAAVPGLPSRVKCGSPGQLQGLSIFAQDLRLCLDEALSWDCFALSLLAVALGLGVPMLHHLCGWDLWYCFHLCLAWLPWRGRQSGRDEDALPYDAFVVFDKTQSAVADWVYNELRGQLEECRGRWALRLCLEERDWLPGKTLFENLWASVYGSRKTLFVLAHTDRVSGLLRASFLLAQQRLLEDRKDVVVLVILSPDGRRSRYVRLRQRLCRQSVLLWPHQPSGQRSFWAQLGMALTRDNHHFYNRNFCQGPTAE

[4] = biological target: T2, Toll-like receptor 7 (Homo sapiens); test: Agonist activity at TLR7 in human PBMC assessed as induction of plasmacytoid dendritic cell maturation by measuring increase in CD86 level at 0.1 uM after 6 hrs by flow cytometry relative to control; summary of the method: as §1
[5] = biological target: Toll-like receptor 3 (Homo sapiens) (UniProt O15455); test: Agonist activity at human TLR3 expressed in HEK293 cells by SEAP reporter gene assay
[6] = biological target: T2, Toll-like receptor 7 (Homo sapiens); test: Agonist activity at TLR7 in human PBMC assessed as induction of plasmacytoid dendritic cell maturation by measuring increase in HLA-DR level at 0.1 uM after 6 hrs by flow cytometry relative to control; summary of the method: as §1
[7] = biological target: T2, Toll-like receptor 7 (Homo sapiens); test: Agonist activity at TLR7 in human PBMC assessed as induction of plasmacytoid dendritic cell maturation by measuring CD80 level at 0.1 uM after 6 hrs by flow cytometry; summary of the method: as §1
[8] = biological target: T2, Toll-like receptor 7 (Homo sapiens); test: Agonist activity at TLR7 in human PBMC assessed as induction of plasmacytoid dendritic cell maturation by measuring CD86 level at 0.1 uM after 6 hrs by flow cytometry; summary of the method: as §1
[9] = biological target: T4, Toll-like receptor 8 (Homo sapiens) (UniProt Q9NR97); test: Agonist activity at TLR8 in human PBMC assessed as TNFalpha level at 10 uM
T4 sequence (whole entry): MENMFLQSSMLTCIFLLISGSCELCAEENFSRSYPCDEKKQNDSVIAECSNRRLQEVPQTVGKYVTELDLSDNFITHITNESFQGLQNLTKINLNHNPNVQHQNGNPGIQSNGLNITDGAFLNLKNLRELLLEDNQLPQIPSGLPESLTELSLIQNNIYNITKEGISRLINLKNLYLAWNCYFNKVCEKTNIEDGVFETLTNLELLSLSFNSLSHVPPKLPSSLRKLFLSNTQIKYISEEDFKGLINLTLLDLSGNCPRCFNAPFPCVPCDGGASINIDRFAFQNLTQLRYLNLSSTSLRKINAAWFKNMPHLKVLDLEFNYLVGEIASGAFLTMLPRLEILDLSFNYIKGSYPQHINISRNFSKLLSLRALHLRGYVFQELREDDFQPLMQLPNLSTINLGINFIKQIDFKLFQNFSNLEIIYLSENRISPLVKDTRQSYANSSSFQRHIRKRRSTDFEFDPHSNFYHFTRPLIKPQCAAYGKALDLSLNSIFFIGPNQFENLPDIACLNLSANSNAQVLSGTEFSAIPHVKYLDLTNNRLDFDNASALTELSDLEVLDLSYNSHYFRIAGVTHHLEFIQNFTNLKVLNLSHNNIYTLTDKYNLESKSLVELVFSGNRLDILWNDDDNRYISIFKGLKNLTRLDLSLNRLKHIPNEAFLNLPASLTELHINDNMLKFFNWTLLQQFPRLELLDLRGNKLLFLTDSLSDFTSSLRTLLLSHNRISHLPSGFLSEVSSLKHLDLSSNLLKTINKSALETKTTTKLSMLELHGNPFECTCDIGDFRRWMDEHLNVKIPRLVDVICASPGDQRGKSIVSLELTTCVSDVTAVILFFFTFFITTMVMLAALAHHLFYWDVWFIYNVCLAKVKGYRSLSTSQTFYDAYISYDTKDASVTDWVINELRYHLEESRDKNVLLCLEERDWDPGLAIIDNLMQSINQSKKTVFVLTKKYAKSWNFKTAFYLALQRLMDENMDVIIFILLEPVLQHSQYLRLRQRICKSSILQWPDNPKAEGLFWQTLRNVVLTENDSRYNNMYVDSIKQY
Summary of the method: (§3)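 TNFα secretion by hPBMCs across a μM dose range; MEC = lowest dose tested inducing cytokine, PC = dose giving highest level, PL = peak level at 10 μM. Data representative of one of three independent donors.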

[10] = biological target: T4, Toll-like receptor 8 (Homo sapiens); test: Agonist activity at TLR8 in human PBMC assessed as TNFalpha level; summary of the method: as §3
[11] = biological target: TLR7 and TLR8 (Homo sapiens) (UniProt Q9NYK1+Q9NR97); test: Agonist activity at TLR7/TLR8 in human PBMC assessed as IFN alpha level; summary of the method: as §2
[12] = biological target: T2, Toll-like receptor 7 (Homo sapiens); test: Agonist activity at TLR7 in human PBMC assessed as induction of plasmacytoid dendritic cell maturation by measuring MHC-1 level at 0.1 uM after 6 hrs by flow cytometry; summary of the method: as §1
[13] = biological target: T2, Toll-like receptor 7 (Homo sapiens); test: Agonist activity at TLR7 in human PBMC assessed as induction of plasmacytoid dendritic cell maturation by measuring HLA-DR level at 0.1 uM after 6 hrs by flow cytometry; summary of the method: as §1

Toll-like receptor 3 (Homo sapiens), sequence (O15455 whole entry): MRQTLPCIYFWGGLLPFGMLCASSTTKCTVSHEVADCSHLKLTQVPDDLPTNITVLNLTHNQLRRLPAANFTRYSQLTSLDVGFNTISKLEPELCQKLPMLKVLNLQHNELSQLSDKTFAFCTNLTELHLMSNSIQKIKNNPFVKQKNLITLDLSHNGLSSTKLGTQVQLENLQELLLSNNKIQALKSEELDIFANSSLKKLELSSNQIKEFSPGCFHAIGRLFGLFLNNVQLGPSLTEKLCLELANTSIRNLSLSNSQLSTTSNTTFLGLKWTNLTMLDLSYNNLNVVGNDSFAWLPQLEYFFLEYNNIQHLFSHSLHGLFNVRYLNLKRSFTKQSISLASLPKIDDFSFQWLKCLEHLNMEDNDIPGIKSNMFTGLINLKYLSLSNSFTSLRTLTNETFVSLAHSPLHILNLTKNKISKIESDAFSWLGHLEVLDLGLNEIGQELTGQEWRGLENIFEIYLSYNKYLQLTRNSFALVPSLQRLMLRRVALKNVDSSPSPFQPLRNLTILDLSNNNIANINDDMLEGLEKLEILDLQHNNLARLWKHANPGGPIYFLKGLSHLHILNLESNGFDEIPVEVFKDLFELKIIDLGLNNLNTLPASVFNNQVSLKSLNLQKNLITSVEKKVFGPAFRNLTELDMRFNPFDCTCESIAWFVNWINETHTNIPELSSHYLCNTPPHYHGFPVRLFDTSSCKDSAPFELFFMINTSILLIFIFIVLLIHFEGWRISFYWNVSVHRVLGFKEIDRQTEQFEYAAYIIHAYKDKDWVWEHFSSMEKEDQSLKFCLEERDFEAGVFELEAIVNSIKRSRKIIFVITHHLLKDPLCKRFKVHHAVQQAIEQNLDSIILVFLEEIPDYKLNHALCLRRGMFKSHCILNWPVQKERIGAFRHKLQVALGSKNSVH

Row | Structure (SMILES) | EC50 (Toll-like receptor 7) [nM] | fold change (FC) [1] | Activity [2] [pg/mL] | Activity [3] | fold change (FC) [4] | Activity [5] | fold change (FC) [6] | Activity [7] | Activity [8] | Activity [12] | Activity [13] | Activity [9] [pg/mL] | MEC [10] [µM] | ECmax [11] [µM] | MEC [11] [µM]
1 | CCCCOc1nc(N)c2[nH]c(=O)n(CC3CCN(CCN)CC3)c2n1 | 30000 | 1.5 to 1.7 | 3040 | – | 1.7 to 2.3 | – | 1.5 to 1.7 | inactive | inactive | – | – | – | – | – | –
2 | COCCOc1nc(N)c2[nH]c(=O)n(Cc3ccccc3)c2n1 | 1170 | – | 1440 | – | – | – | – | – | – | – | – | 1660 | 2 | 0.08 | 0.08
3 | COCCOc1nc(N)c2[nH]c(=O)n(CC3CCNCC3)c2n1 | > 500000 | – | 2240 | inactive | – | inactive | – | inactive | inactive | inactive | inactive | – | – | – | –

Now from value to molecule, other results behind:

Row | EC50 (Toll-like receptor 7) [nM] | fold change (FC) [1] | Activity [2] [pg/mL] | Activity [3] | fold change (FC) [4] | Activity [5] | fold change (FC) [6] | Activity [7] | Activity [8] | Activity [12] | Activity [13] | Structure (SMILES) | Activity [9] [pg/mL] | MEC [10] [µM] | ECmax [11] [µM] | MEC [11] [µM]
4 | 2680 | 1.2 to 2.4 | 5470 | inactive | 2 | inactive | 1.2 to 2.4 | – | – | – | – | CCC[C@H](C)Oc1nc(N)c2[nH]c(=O)n(CC3CCNCC3)c2n1 | – | – | – | –
5 | 35800 | 1.2 to 2.4 | 6210 | inactive | – | inactive | 1.2 to 2.4 | inactive | inactive | – | – | CCC[C@@H](C)Oc1nc(N)c2[nH]c(=O)n(CC3CCNCC3)c2n1 | – | – | – | –
6 | 240 | 1.7 to 2.3 | 2640 | – | – | – | 1.7 to 2.3 | – | – | – | – | CCC[C@H](C)Oc1nc(N)c2[nH]c(=O)n(CCCCCC3CCNCC3)c2n1 | – | – | – | –
